# Assay results reported in EPA's CvTdb concentration-time database.
# Assays:
# Mouse [1] = test: concentration in plasma after dosing; details: dosed: 2,4-Dichlorophenoxyacetic acid, 1.0 mg/kg, iv, Male, B6C3F1
# Hamster = test: concentration in plasma after dosing; details: dosed: 2,4-Dichlorophenoxyacetic acid, 8.0 mg/kg, iv, Male, Syrian Golden
# Outline: (§1)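 Points were largely digitised from plot screenshots with WebPlotDigitizer or otherwise copied from tables, and they remain in the units each source reported. They come from published in vivo toxicokinetic studies and two structured collections. Sampling and analytical methods follow each source and were often not reported.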
# Rat [2] = test: concentration in plasma after dosing; details: dosed: 2-Hydroxy-4-methoxybenzophenone, 250 mg/kg, oral, Male, F344
# Mouse [3] = test: concentration in plasma after dosing; details: 0.25 h; dosed: 2-Hydroxy-4-methoxybenzophenone; 50 mg/kg; iv; Male; B6C3F1
# Rat [4] = test: concentration in plasma after dosing; details: 6 h; dosed: 2-Hydroxy-4-methoxybenzophenone; 500 mg/kg; oral; Male; F344
# Mouse [5] = test: concentration in plasma after dosing; details: 2.5 min; dosed: 2-Hydroxy-4-methoxybenzophenone; 250 mg/kg; oral; Male; B6C3F1
# Rat [6] = test: concentration in plasma after dosing; details: dosed: Methyleugenol, 37 mg/kg, iv, Male, F344
# Rat [7] = test: concentration in kidney after dosing; details: 12 h; dosed: Perfluorohexane-1-sulphonic acid – potassium salt; 16 mg/kg; oral; Female; F344
# Rat [8] = test: concentration in plasma after dosing; details: dosed: Perfluorohexane-1-sulphonic acid – potassium salt, 4 mg/kg, oral, Male, F344
# Rat [9] = test: concentration in kidney after dosing; details: 6 h; dosed: Perfluorohexane-1-sulphonic acid – potassium salt; 16 mg/kg; oral; Female; F344
# Rat [10] = test: concentration in kidney after dosing; details: 24 h; dosed: Perfluorohexane-1-sulphonic acid – potassium salt; 16 mg/kg; oral; Female; F344
# Rat [11] = test: concentration in plasma after dosing; details: 0.5 h; dosed: Primidone; 80 mg/kg; oral; Female; Harlan Sprague-Dawley
# Rat [12] = test: concentration in plasma after dosing; details: 9 h; dosed: Primidone; 130 mg/kg; oral; Female; F344
# Rat [13] = test: concentration in plasma after dosing; details: 2 h; dosed: Pyridine; 10 mg/kg; iv; Male; F344
# Rat [14] = test: concentration in plasma after dosing; details: dosed: Pyridine, 5 mg/kg, iv, Male, F344
# Rat [15] = test: concentration in plasma after dosing; details: 50 min; dosed: Pyridine; 10 mg/kg; iv; Male; F344
# Rat [16] = test: concentration in plasma after dosing; details: 10 min; dosed: Pyridine; 10 mg/kg; oral; Male; F344
# Rat [17] = test: concentration in brain after dosing; details: 5 min; dosed: alpha-Thujone; 50 mg/kg; oral; Female; Harlan Sprague Dawley
# Rat [18] = test: concentration in brain after dosing; details: 6 h; dosed: alpha-Thujone; 25 mg/kg; oral; Male; Harlan Sprague Dawley
# Rat [19] = test: concentration in plasma after dosing; details: 12 h; dosed: alpha-Thujone; 25 mg/kg; oral; Male; Harlan Sprague Dawley
# Rat [20] = test: concentration in plasma after dosing; details: 10 min; dosed: alpha-Thujone; 25 mg/kg; oral; Male; Harlan Sprague Dawley
# Rat [21] = test: concentration in plasma after dosing; details: 0.5 h; dosed: alpha-Thujone; 25 mg/kg; oral; Male; Harlan Sprague Dawley
# Rat [22] = test: concentration in plasma after dosing; details: 0.5 h; dosed: alpha-Thujone; 25 mg/kg; oral; Male; Harlan Sprague Dawley; remark: listed apart in the source
# Rat [23] = test: concentration in plasma after dosing; details: 0.5 h; dosed: alpha-Thujone; 25 mg/kg; oral; Female; Harlan Sprague Dawley
# Rat [24] = test: concentration in plasma after dosing; details: 2 min; dosed: alpha-Thujone; 25 mg/kg; oral; Male; Harlan Sprague Dawley
# Rat [25] = test: concentration in plasma after dosing; details: 10 min; dosed: alpha-Thujone; 25 mg/kg; oral; Male; Harlan Sprague Dawley; remark: listed apart in the source
# human = test: amount in urine after dosing (mg cumulative excretion); details: dosed: trichloroethylene, inhalation, duration: 8 hr
# Outline: as §1
smiles,measurement,setting,value
"O=C(O)COc1ccc(Cl)cc1Cl [2,4-Dichlorophenoxyacetic acid]",concentration in plasma,Mouse [1]; 2.5 min,8150 ng/mL
same,concentration in plasma,Mouse [1]; 10 min,8340 ng/mL
same,concentration in plasma,Mouse [1]; 0.5 h,6070 ng/mL
same,concentration in plasma,Mouse [1]; 3 h,446 ng/mL
same,concentration in plasma,Hamster; 2.5 min,127000 ng/mL
same,concentration in plasma,Hamster; 5 min,68500 ng/mL
same,concentration in plasma,Hamster; 10 min,43200 ng/mL
same,concentration in plasma,Hamster; 20 min,15900 ng/mL
same,concentration in plasma,Hamster; 40 min,2690 ng/mL
same,concentration in plasma,Hamster; 1.5 h,327 ng/mL
same,concentration in plasma,Hamster; 2 h,159 ng/mL
"O=C(c1ccccc1)c1ccc(O)cc1O [2,4-Dihydroxybenzophenone]",concentration in plasma,Rat [2]; 0.25 h,33 ng/mL
same,concentration in plasma,Rat [2]; 4 h,90.4 ng/mL
same,concentration in plasma,Mouse [3],1970 ng/mL
same,concentration in plasma,Rat [4],285 ng/mL
same,concentration in plasma,Mouse [5],149 ng/mL
C=CCc1ccc(OC)c(OC)c1 [Methyleugenol],concentration in plasma,Rat [6]; 0.25 h,8180 ng/mL
same,concentration in plasma,Rat [6]; 1.5 h,878 ng/mL
O=S(=O)([O-])C(F)(F)C(F)(F)C(F)(F)C(F)(F)C(F)(F)C(F)(F)F.[K+] [Perfluorohexane-1-sulphonic acid – potassium salt],concentration in kidney,Rat [7],35900 ng/g
same,concentration in plasma,Rat [8]; 6 h,28700 ng/mL
same,concentration in plasma,Rat [8]; 192 h,19100 ng/mL
same,concentration in kidney,Rat [9],39300 ng/g
same,concentration in kidney,Rat [10],28100 ng/g
CCC1(c2ccccc2)C(=O)NCNC1=O [Primidone],concentration in plasma,Rat [11],22900 ng/mL
same,concentration in plasma,Rat [12],52500 ng/mL
c1ccncc1 [Pyridine],concentration in plasma,Rat [13],1320 ng/mL
same,concentration in plasma,Rat [14]; 2 h,2780 ng/mL
same,concentration in plasma,Rat [14]; 14 h,89 ng/mL
same,concentration in plasma,Rat [15],2310 ng/mL
same,concentration in plasma,Rat [16],5480 ng/mL
CC(C)[C@]12CC(=O)[C@H](C)[C@H]1C2 [alpha-Thujone],concentration in brain,Rat [17],105 ng/g
same,concentration in brain,Rat [18],84.6 ng/g
same,concentration in plasma,Rat [19],20.5 ng/mL
same,concentration in plasma,Rat [20],243 ng/mL
same,concentration in plasma,Rat [21],324 ng/mL
same,concentration in plasma,Rat [22],176 ng/mL
same,concentration in plasma,Rat [23],305 ng/mL
same,concentration in plasma,Rat [24],18 ng/mL
same,concentration in plasma,Rat [25],872 ng/mL
OCC(Cl)(Cl)Cl [trichloroethanol],amount in urine,"human; 7.932 h, 97 ppm",111
same,amount in urine,"human; 7.949 h, 54 ppm",76.3
same,amount in urine,"human; 8.43 h, 97 ppm",104
same,amount in urine,"human; 8.618 h, 54 ppm",55.6
same,amount in urine,"human; 9.257 h, 97 ppm",96.4
same,amount in urine,"human; 23.71 h, 54 ppm",175
same,amount in urine,"human; 23.74 h, 97 ppm",288
same,amount in urine,"human; 24.11 h, 54 ppm",191
same,amount in urine,"human; 24.33 h, 97 ppm",255
same,amount in urine,"human; 24.69 h, 97 ppm",352
same,amount in urine,"human; 47.97 h, 97 ppm",393
same,amount in urine,"human; 47.99 h, 97 ppm",364
same,amount in urine,"human; 48.13 h, 97 ppm",417
same,amount in urine,"human; 49.69 h, 54 ppm",258
same,amount in urine,"human; 49.75 h, 54 ppm",291
same,amount in urine,"human; 71.65 h, 54 ppm",301
same,amount in urine,"human; 71.89 h, 54 ppm",323
same,amount in urine,"human; 72.02 h, 97 ppm",395
same,amount in urine,"human; 72.49 h, 97 ppm",431
same,amount in urine,"human; 72.5 h, 97 ppm",422
same,amount in urine,"human; 95.28 h, 54 ppm",314
same,amount in urine,"human; 95.43 h, 54 ppm",328
same,amount in urine,"human; 95.87 h, 97 ppm",444
same,amount in urine,"human; 95.88 h, 97 ppm",429
same,amount in urine,"human; 96.05 h, 97 ppm",408
same,amount in urine,"human; 119.38 h, 54 ppm",345
same,amount in urine,"human; 119.39 h, 54 ppm",327
same,amount in urine,"human; 119.52 h, 97 ppm",409
same,amount in urine,"human; 119.58 h, 97 ppm",452
same,amount in urine,"human; 119.67 h, 97 ppm",430
same,amount in urine,"human; 142.52 h, 54 ppm",348
same,amount in urine,"human; 142.61 h, 54 ppm",331
same,amount in urine,"human; 143.45 h, 97 ppm",458
same,amount in urine,"human; 143.64 h, 97 ppm",412
same,amount in urine,"human; 143.71 h, 97 ppm",433
same,amount in urine,"human; 166.64 h, 54 ppm",352
same,amount in urine,"human; 167.26 h, 97 ppm",433
same,amount in urine,"human; 167.33 h, 97 ppm",463
same,amount in urine,"human; 167.44 h, 97 ppm",411
same,amount in urine,"human; 191.64 h, 97 ppm",414
same,amount in urine,"human; 191.88 h, 97 ppm",432
same,amount in urine,"human; 192.11 h, 97 ppm",466
